# DENV2 CPE = inhibitors of DENV2 cytopathic effect, primary screen, cell-based, plate reader, single concentration; DENV2-infected cells, cytopathic effect rescue; CPE inhibition, % at 9.99 µM; 1.7% of 350,000 active; in the data active means CPE inhibition above about 20%, passing the limit was not always enough; inconclusive means no clear call, values can overlap the other calls; tested in BHK-21 cells
# S100A4 MyoIIA = inhibitors of S100A4-myosin IIA peptide binding, primary screen, biochemical, fluorescence polarization, TAMRA-MyoIIA peptide. Protein S100-A4 (Homo sapiens), P26447. inhibition, % at 10.7 µM. 0.14% of 360,000 active;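 active means mean inhibition of at least 70% across replicates, with every replicate also reaching that level; inconclusive means mean inhibition reaches 70% but some replicates fall short; inactive means mean inhibition below 70%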
#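 Assay system: human S100A4 monomer with TAMRA-labelled myosin IIA peptide / Buffer or medium: Calcium-containing HEPES buffer, pH 7.2 / Reagent: TAMRA-labelled myosin IIA heavy-chain peptide probe, 5 nM / Compound: one dose per compound / Timing: polarization read 5 min after assay mix addition, stable 5–60 min / Benchmarks: neutral control DMSO, positive control TFP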
# Cneo AK release = Cryptococcus neoformans cell lysis inducers, primary screen, AK release luminescence, single concentration; C. neoformans lysis, adenylate kinase release luminescence, 4 h; normalised: neutral wells 0, clomiphene wells 100; lysis activity, % at 15 µM; 0.2% of 360,000 active; AID 651654, 2012;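 active means mean lysis activity across replicates of at least 80%, whatever share of replicates individually reach that level; inactive means mean lysis activity below 80%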
#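 Assay system: Cryptococcus neoformans yeast cells / Dosing: single-point compound dose / Timing: 4 h at 37 °C static, read 1 h later / Measured by: luminescence of released adenylate kinase using an AK detection reagent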
# Ecoli rRNA inh = reduced GFP signal of wild-type E. coli, primary screen, bacterial rRNA inhibitor project, GFP/RFP fluorescence, OD600, single point; E. coli WT GFP vs humanized-ribosome RFP mutants, 24 h; stronger effect = lower value; DMSO median 0, no signal -100; 1.6% of 350,000 active; GFP signal change (wild-type ribosome), % (concentration not given with the values);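 active means significant combined selectivity score with lowered wild-type GFP, culture density cut under 30%, mutant RFP and density less affected; inactive means any of these conditions unmet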
# PfHsp90 set2 = growth inhibition of PfHsp90-expressing yeast, primary screen, antimalarial PfHsp90 inhibitor project, S. cerevisiae, BacTiter-Glo luminescence, single point, set 2; BacTiter-Glo ATP, 48 h; yeast lacking PDR1 and PDR3 efflux regulators; inhibition, % at 9.4 µM; 0.32% of 310,000 active; AID 504621, 2011;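 active means every replicate shows inhibition above about 80%, whatever the replicate mean, limit read from the data; inconclusive means mean inhibition reaches the set limit but some replicate falls short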
# AF4-AF9 inh = inhibitors of AF4 peptide binding to AF9, primary screen, biochemical, AlphaScreen, biotin-AF4 peptide, FLAG-AF9, single point | Protein AF-9 (Homo sapiens), P42568 | inhibition, % at 10 µM | 0.47% of 350,000 active;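 active means every replicate reaching a set inhibition limit, whatever the replicate mean, cut at about 25% in these data; inconclusive means mean inhibition reaches that limit but some replicates miss it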
# Target sequence (P42568 whole entry, looked up): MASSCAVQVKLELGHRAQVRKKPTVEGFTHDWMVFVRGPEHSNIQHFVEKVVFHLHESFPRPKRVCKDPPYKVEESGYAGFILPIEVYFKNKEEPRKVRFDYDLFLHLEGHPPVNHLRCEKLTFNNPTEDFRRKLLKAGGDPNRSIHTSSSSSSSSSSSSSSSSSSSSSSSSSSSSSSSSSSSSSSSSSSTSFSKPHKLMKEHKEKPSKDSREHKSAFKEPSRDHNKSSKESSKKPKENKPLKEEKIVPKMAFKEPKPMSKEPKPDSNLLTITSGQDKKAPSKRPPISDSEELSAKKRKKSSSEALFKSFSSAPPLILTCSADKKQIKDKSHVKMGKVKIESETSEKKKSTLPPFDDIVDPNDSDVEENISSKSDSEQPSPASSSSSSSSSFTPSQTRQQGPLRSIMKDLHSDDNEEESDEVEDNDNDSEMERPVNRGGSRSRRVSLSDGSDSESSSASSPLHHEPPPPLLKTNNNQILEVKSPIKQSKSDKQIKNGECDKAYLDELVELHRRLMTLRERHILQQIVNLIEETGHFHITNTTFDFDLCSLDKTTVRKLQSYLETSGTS
# Hits are given with their value; . = inactive; ? = inconclusive; / = no result given; ! = not active in a repeat. Rows were chosen to be rich in hits. Some 3.2% of all compounds tested hit in one or more screens of this group.
SMILES,DENV2 CPE,S100A4 MyoIIA,Cneo AK release,Ecoli rRNA inh,PfHsp90 set2,AF4-AF9 inh
O=C(Nc1cccc(Cl)c1)c1ccc(Cn2cc(Cl)cn2)cc1,.,.,.,-26,.,.
O=C(C1=C[C@@H](c2ccc(C(F)(F)F)cc2)C[C@@H](OCc2ccc(CO)cc2)O1)N1CCOCC1,25!,.,.,.,.,.
O=C1CCC(=O)N1CNc1ccc(Oc2ccccc2)cc1,.,.,.,-13.3,.,.
N#C[C@H]1[C@@H](c2ccccc2C2=CCCCC2)[C@@H](CO)N1C(=O)NC1CCCC1,22,.,/,.,/,.
O=C(NC(=S)Nc1ccccc1N1CCOCC1)c1cccc([N+](=O)[O-])c1,.,.,258.4,.,.,.
COc1ccc(S(=O)(=O)Nc2ccc3c(c2)C(=O)N([C@@H](C)CO)C[C@@H](C)[C@@H](CN(C)Cc2ccc4c(c2)OCO4)OCCCC[C@H](C)O3)cc1,22.0,.,.,.,/,.
Cc1noc(C)c1NC(=O)Nc1ccc2c(c1)C(=O)N([C@@H](C)CO)C[C@@H](C)[C@@H](CN(C)S(C)(=O)=O)OCCCC[C@@H](C)O2,102,.,.,.,/,.
CCCNC(=O)N1CCC2(CC1)CN(C(=O)CN1CCOCC1)[C@@H](CO)c1[nH]c3cc(OC)ccc3c12,.,.,/,.,/,.
COc1ccc(S(=O)(=O)Nc2ccc3c(c2)C(=O)N([C@@H](C)CO)C[C@H](C)[C@H](CN(C)S(=O)(=O)c2ccccc2)O3)cc1,.,.,.,.,/,.
C[C@@H]1CN([C@@H](C)CO)C(=O)c2cc(NS(C)(=O)=O)ccc2O[C@@H](C)CCCCO[C@H]1CN(C)S(=O)(=O)c1cccs1,.,.,.,.,/,.
CC(C)NC(=O)N[C@@H]1C=C[C@H](CC(=O)NC2Cc3ccccc3C2)O[C@H]1CO,.,.,.,.,/,.
COC1=CC(=O)OC(c2cccc(OC)c2)C1 (configuration not stated),.,.,/,.,/,/
O=C(NCCc1ccccc1)[C@H]1N[C@H]2c3ccc(-c4ccc(F)cc4)c(=O)n3C[C@H]2[C@@H]1CO,.,.,.,.,/,.
O=C(CN1c2ccccc2Sc2ccccc21)NNC(=S)Nc1ccc(Cl)cc1,.,.,.,-47.7,.,.
COc1ccc2c3c([nH]c2c1)[C@@H](CO)N(C)CC31CN(S(=O)(=O)c2cn(C)cn2)C1,.,.,/,.,/,.
CC1=Nc2cc(C(=O)NCCCN3CCN(C)CC3)ccc2Sc2ccc(C)cc21,.,.,.,.,.,27.0
COC(=O)C[C@H]1C[C@H]2c3cc(NC(=O)C4CCOCC4)ccc3O[C@H]2[C@H](CO)O1,46,.,.,.,/,.
COc1cccc(C(=O)NC(=S)Nc2ccc(Cl)c(C(=O)O)c2)c1,/,/,.,/,.,/
O=C(NCc1ccccc1)[C@H]1CCCN1C(=O)[C@H]1CCCN1C(=O)c1ccccc1,.,.,/,.,/,.
CCOc1ccc(C(=O)NCC(c2ccco2)N2CCOCC2)cc1 (configuration not stated),26.0,.,.,.,/,.
COc1ccc(NC(=O)N2C[C@H](O)COC[C@@H]3O[C@@H](CC(=O)N4CCN(C)CC4)CC[C@H]32)cc1,.,.,.,.,/,.
Cc1cccc(C(=O)Oc2c(Br)cc(Br)cc2/C=N/NC(=O)c2ccncc2)c1,.,.,.,.,.,.
Cc1ccccc1-c1ccc2c(c1)O[C@@H](CN(C)C(=O)C1CC1)[C@H](C)CN([C@H](C)CO)S2(=O)=O,.,.,.,.,/,.
COc1ccc(Cl)cc1C(Nc1cccnc1)c1ccc2cccnc2c1O (configuration not stated),.,.,/,-23.3,104.4,25.7
CO[C@H]1CN(C)C(=O)c2ccc(NC(=O)c3cnccn3)cc2OC[C@H](C)NC[C@H]1C,53.2,.,.,.,/,.

# Bioassay records from PubChem.
